One series deals with NCI-H441. Briefly: Cytotoxicity in human H441 cells incubated for 72 hrs by alamar blue reagent based assay. It counts as cell-based. The procedure, abridged: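 Cells seeded at 8,000 per well in RPMI-1640 with 10% FBS, dosed next day across a concentration range for 72 h. Alamar Blue (1:10, in phenol red-free RPMI with 10% FBS) added for 4 h, fluorescence read at ex 530/em 580 nm. IC50 from curve fit; triplicate in three independent sets, mean ± SD.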
A general note: The colour change of resazurin is a common sign of viable cells or microbes.

For the next series, the system named is NCI-H2228. Briefly: Cytotoxicity in human NCI-H2228 cells harboring EML4-fused ALK variant 3 incubated for 72 hrs by alamar blue reagent based assay. It counts as functional, cell-based. The following applies: NCI-H2228, 72 h.
The nature of series [1]: Biodistribution in nude mouse assessed as accumulation in brain tissue at 100 uCi, iv measured for 60 mins by PET imaging analysis. Conditions: in vivo, 1 h; call rule not given here. It counts as ADME, organism-based. The procedure, abridged: (§1)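 Dynamic PET 0–10 min after injection under anesthesia, then 10-min static scans at 30 and 60 min. Regions of interest drawn on decay-corrected whole-body coronal images and converted to %ID/cc. Mean ± SD.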

Series [2] can be described thus: Drug uptake in human NCI-H2228 cells harboring EML4-fused ALK variant 3 at 1 uCi incubated for 30 mins by radioactivity-based assay. The class given is ADME, cell-based. The following applies: nci-h2228, 0.5 h. The procedure, abridged: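 H2228 cells seeded at 10⁶ per well in RPMI-1640 with 10% FBS. Wells washed twice with ice-cold PBS, cells trypsinized 5 min at 37°C, then gamma counted. Uptake given as cpm per million cells, in triplicate.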

The nature of series [3]: Biodistribution in nude mouse assessed as accumulation in muscle tissue at 100 uCi, iv measured for 60 mins by PET imaging analysis. The class given is ADME, organism-based. Conditions: in vivo, 1 h. The procedure, abridged:
as §1

Series [4] is described as follows: Drug uptake in human H441 cells at 1 uCi incubated for 30 mins by radioactivity-based assay. It counts as ADME, cell-based. Conditions: nci-h441, 0.5 h. In a few lines: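 Medium removed, two ice-cold PBS washes, trypsinised 5 min at 37°C, gamma counted. Uptake expressed as counts per minute per million cells; triplicate.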
Series [5] can be described thus: Biodistribution in nude mouse assessed as accumulation in muscle tissue at 100 uCi, iv measured for 10 mins by PET imaging analysis. The class given is ADME, organism-based. The following applies: in vivo. In a few lines:
as §1

Series [6] is described as follows: Biodistribution in nude mouse assessed as accumulation in kidney tissue at 100 uCi, iv measured for 5 mins by PET imaging analysis. The class given is ADME, organism-based. Conditions: in vivo. The procedure, abridged:
as §1

A short description of series [7]: Biodistribution in nude mouse assessed as accumulation in heart tissue at 100 uCi, iv measured for 60 mins by PET imaging analysis. The class given is ADME, organism-based. The following applies: in vivo, 1 h. The procedure, abridged: as §1
A short description of series [8]: Biodistribution in nude mouse assessed as accumulation in heart tissue at 100 uCi, iv measured for 5 mins by PET imaging analysis. It counts as ADME, organism-based. Conditions: in vivo. The procedure, abridged: as §1
Series [9] can be described thus: Biodistribution in nude mouse assessed as accumulation in kidney tissue at 100 uCi, iv measured for 60 mins by PET imaging analysis. The following applies: in vivo, 1 h. The class given is ADME, organism-based. In a few lines: as §1
Series [10] is described as follows: Biodistribution in nude mouse assessed as accumulation in heart tissue at 100 uCi, iv measured for 30 mins by PET imaging analysis. It counts as ADME, organism-based. Conditions: in vivo, 0.5 h. In a few lines:
as §1

Series [11] can be described thus: Biodistribution in nude mouse assessed as accumulation in kidney tissue at 100 uCi, iv measured for 30 mins by PET imaging analysis. It counts as ADME, organism-based. The following applies: in vivo, 0.5 h. The procedure, abridged: as §1
Series [12] can be described thus: Lipophilicity, log D of the compound in octanol/pH 7.4 PBS vortex at 1 uCi for 5 mins and repeated for 4 times by gamma counter method. It counts as physicochemical. The following applies: octanol/water, pH 7.4, 5 min. The procedure, abridged: (§2)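 Vortexed 5 min, repeated four times, then centrifuged 2×5 min at 4000 rpm, 4°C. Value taken from the ratio of octanol to aqueous activity.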

Series [13] can be described thus: Biodistribution in nude mouse assessed as accumulation in muscle tissue at 100 uCi, iv measured for 30 mins by PET imaging analysis. The following applies: in vivo, 0.5 h. The class given is ADME, organism-based. The procedure, abridged:
as §1

Series [14] is described as follows: Biodistribution in nude mouse assessed as accumulation in liver tissue at 100 uCi, iv measured for 10 mins by PET imaging analysis. The class given is ADME, organism-based. Conditions: in vivo. The procedure, abridged:
as §1

A short description of series [15]: Biodistribution in nude mouse assessed as accumulation in kidney tissue at 100 uCi, iv measured for 10 mins by PET imaging analysis. The class given is ADME, organism-based. The following applies: in vivo. In a few lines:
as §1

A short description of series [16]: Biodistribution in nude mouse assessed as accumulation in muscle tissue at 100 uCi, iv measured for 5 mins by PET imaging analysis. The class given is ADME, organism-based. The following applies: in vivo. In a few lines: as §1
The nature of series [17]: Biodistribution in nude mouse assessed as accumulation in brain tissue at 100 uCi, iv measured for 10 mins by PET imaging analysis. It counts as ADME, organism-based. The following applies: in vivo. In a few lines: as §1
Series [18] is described as follows: Biodistribution in nude mouse assessed as accumulation in liver tissue at 100 uCi, iv measured for 5 mins by PET imaging analysis. The class given is ADME, organism-based. Conditions: in vivo. The procedure, abridged: as §1
Series [19] can be described thus: Biodistribution in nude mouse assessed as accumulation in liver tissue at 100 uCi, iv measured for 30 mins by PET imaging analysis. It counts as ADME, organism-based. Conditions: in vivo, 0.5 h. The procedure, abridged: as §1
Series [20] is described as follows: Biodistribution in nude mouse assessed as accumulation in brain tissue at 100 uCi, iv measured for 30 mins by PET imaging analysis. Conditions: in vivo, 0.5 h. It counts as ADME, organism-based. In a few lines: as §1
Series [21] is described as follows: Biodistribution in nude mouse assessed as accumulation in liver tissue at 100 uCi, iv measured for 60 mins by PET imaging analysis. The following applies: in vivo, 1 h. The class given is ADME, organism-based. In a few lines:
as §1

A short description of series [22]: Biodistribution in nude mouse assessed as accumulation in brain tissue at 100 uCi, iv measured for 5 mins by PET imaging analysis. The class given is ADME, organism-based. Conditions: in vivo. The procedure, abridged: as §1
Series [23] in a line: Octanol/water partition coefficient, logP of compound at 1 uCi vortex for 5 mins and repeated for 4 times by gamma counter method. The class given is physicochemical. In a few lines: as §2
A short description of series [24]: Biodistribution in nude mouse assessed as accumulation in heart tissue at 100 uCi, iv measured for 10 mins by PET imaging analysis. Conditions: in vivo. It counts as ADME, organism-based. The procedure, abridged: as §1

Data on seven compounds can be found in ChEMBL document CHEMBL4359889 (Eur J Med Chem, 2019).

Consider `CCc1cc2c(cc1N1CCC(N3CCOCC3)CC1)C(C)(C)c1c(c3ccc(C#N)cc3n1CCF)C2=O`, for which the concentration for half-maximal inhibition (IC50) entry in the series with NCI-H441 was “Non-Toxic”; in the series on NCI-H2228, 0.01 µM.
In the series on NCI-H2228, `Cc1cc(Nc2ncc(Cl)c(Nc3ccccc3S(=O)(=O)C(C)C)n2)c(OC(C)C)cc1C1CCN(CCF)CC1` returned an IC50 of 24.2 µM.
For the compound `C[C@@H](Oc1cc(-c2cnn(C3CCN(CC[18F])CC3)c2)cnc1N)c1c(Cl)ccc(F)c1Cl`, the Drug uptake in [1] is on record as 1.8 %ID/cc; in series [2], “Active”; in [3] it was 1.2 %ID/cc.
In the case of `CCc1cc2c(cc1N1CCC(N3CCOCC3)CC1)C(C)(C)c1[nH]c3cc(C#N)ccc3c1C2=O` [ALECTINIB], in the series with NCI-H441, the 50% inhibitory concentration (IC50) result was “Non-Toxic”.
Turning to `CCc1cc2c(cc1N1CCC(N3CCOCC3)CC1)C(C)(C)c1c(c3ccc(C#N)cc3n1CC[18F])C2=O`, the Drug uptake entry in [4] is on record as “Active”.
For the compound `Cc1cc(Nc2ncc(Cl)c(Nc3ccccc3S(=O)(=O)C(C)C)n2)c(OC(C)C)cc1C1CCN(CC[18F])CC1`, the Drug uptake was determined as 3.9 %ID/cc in series [5]; 20.2 %ID/cc in series [6]; 2.6 %ID/cc in [7]; 9.1 %ID/cc in series [8]; 5.7 %ID/cc in series [9]; 4 %ID/cc in series [1]. The Drug uptake in series [10] amounted to 3.1 %ID/cc; in [11] it was 7.2 %ID/cc; in series [13] it was 2.4 %ID/cc; in series [14], 17.9 %ID/cc; in series [15], 18.2 %ID/cc; in [16], 3.6 %ID/cc. In addition, the Drug uptake in series [17] is listed as 6.5 %ID/cc; in [2], “Active”; in series [18], 16.8 %ID/cc; in series [19], 9.5 %ID/cc; in series [3], 2.1 %ID/cc; in series [20], 4.6 %ID/cc. Besides, the Drug uptake in [21] amounted to 6.4 %ID/cc; in series [22], 6.6 %ID/cc; in series [24], 7 %ID/cc. Also, the logD in series [12] was determined as 1.51. Moreover, the log partition coefficient (logP) in series [23] was 0.97.
The compound `C[C@@H](Oc1cc(-c2cnn(C3CCN(CCF)CC3)c2)cnc1N)c1c(Cl)ccc(F)c1Cl` returned a half-inhibitory concentration (IC50) in the series on NCI-H2228 of 7.5 µM.

The term IC50 denotes the concentration that inhibits the measured activity by half. Read a low IC50 as greater potency in that assay. Broadly, the logD is the decadic logarithm of the distribution of all forms, ionised or not, between an organic phase and buffer at a given pH. Lower therefore signals lower lipophilicity. What is called logP is the decadic logarithm of the partition coefficient of the neutral form, usually between octanol and water. A higher logP goes with a more lipophilic compound.
